# High-throughput results from PubChem BioAssay.
# An excerpt weighted towards active compounds, which were near 2.8% of everything screened.
# HTRA1 inh – inhibitors of human serine peptidase HTRA1; Q92743; inhibition, % at 5.96 µM; recombinant HTRA1, FP-rhodamine activity-based probe, fluorescence polarization; actives 0.5% (n = 340,000); in the data active = inhibition above about 36%;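 note: 0% = enzyme with DMSO and 100% = wells lacking enzyme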
# PAFAH1B3 FP inh – inhibitors of human PAFAH1B3; Q15102; recombinant PAFAH1B3, FP-rhodamine probe, fluorescence polarization; inhibition, % at 3.39 µM; actives 0.28% (n = 340,000); AID 492972;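 active = inhibition above the screen-wide average of all tested compounds plus 3 SD, cut at about 25% in these data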;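 note: 0% = enzyme with DMSO only and 100% = wells lacking PAFAH1B3 protein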
# Target sequence (Q15102 whole entry, looked up): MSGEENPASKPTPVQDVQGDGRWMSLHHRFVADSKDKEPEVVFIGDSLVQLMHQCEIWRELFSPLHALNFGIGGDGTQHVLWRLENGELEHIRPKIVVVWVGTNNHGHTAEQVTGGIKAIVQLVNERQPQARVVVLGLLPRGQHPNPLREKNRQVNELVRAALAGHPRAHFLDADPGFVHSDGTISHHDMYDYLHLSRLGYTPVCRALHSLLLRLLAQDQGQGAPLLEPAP
# pPAFAH inh – pPAFAH (human) enzyme inhibition. Q13093. recombinant pPAFAH, FP-rhodamine probe fluorescence polarization. inhibition, % at 3.39 µM. actives 1.5% (n = 330,000);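 active = inhibition above the mean inhibition across the screen plus 3 SD, cut at about 25% in these data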;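 note: inhibitors block binding of the rhodamine activity-based probe so polarization drops; 0% = enzyme with DMSO and 100% = wells lacking pPAFAH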
# PAFAH1B2 inh – PAFAH1B2 (human) inhibition; P68402; recombinant PAFAH1B2, FP-rhodamine activity probe, fluorescence polarization; inhibition, % at 3.39 µM; actives 1.2% (n = 340,000); AID 492953;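 active = inhibition above the mean of all tested compounds plus 3 SD, cut at about 24% in these data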;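 note: 0% = enzyme with DMSO and 100% = wells lacking PAFAH1B2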
# Target sequence (P68402 whole entry, looked up): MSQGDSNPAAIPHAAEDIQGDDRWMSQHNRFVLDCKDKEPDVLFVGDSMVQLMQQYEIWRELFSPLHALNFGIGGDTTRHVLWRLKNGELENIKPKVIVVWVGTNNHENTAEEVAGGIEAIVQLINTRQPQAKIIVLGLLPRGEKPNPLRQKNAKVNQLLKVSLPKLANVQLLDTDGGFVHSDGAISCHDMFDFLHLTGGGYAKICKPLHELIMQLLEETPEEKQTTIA
# ABHD4 inh – inhibits mouse alpha/beta hydrolase domain 4; actives 0.54% (n = 370,000); purified mABHD4, FP-Rh probe fluorescence polarization; inhibition, % at 8.92 µM; AID 720543; Q8VD66;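 active = inhibition exceeding the mean over every tested compound plus 3 SD, cut at about 30% in these data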;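 note: 0% = plate median of compound wells and 100% = S159A mutant with DMSO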
#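 assay system = mABHD4 protein | compound dosing = single nominal dose of 8.92 µM, 0.89% DMSO final | read-out basis = percent inhibition of probe binding, normalized to plate controls | schedule = Enzyme–compound pre-incubation 45 min, then probe 60 min, both 25 °C | detection = fluorescence polarization, excitation 525 nm, emission 598 nm, BODIPY TMR filters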
# PAFAH2 FP inh – PAFAH2 (human) inhibition; Q99487; recombinant PAFAH2, FP-rhodamine activity probe, fluorescence polarization; inhibition, % at 3.39 µM; actives 0.99% (n = 340,000);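 active = inhibition above the mean over all tested compounds plus 3 SD, cut at about 30% in these data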;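 note: inhibitors block probe labeling of enzyme so polarization drops; 0% = enzyme with DMSO and 100% = wells lacking PAFAH2 protein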
# An asterisk follows results filed as active; nt = not tested or not shown.
SMILES,HTRA1 inh,PAFAH1B3 FP inh,pPAFAH inh,PAFAH1B2 inh,ABHD4 inh,PAFAH2 FP inh
COC(=O)[C@]12C[C@H](CC(=O)NCCc3ccccc3OC)C(=O)N(CCc3ccc(OC)c(OC)c3)C1=C[C@H](C(C)(C)C)O[C@@H]2C,nt,nt,nt,nt,-8.3,nt
O=C(O)c1[nH]c2ccccc2c1NS(=O)(=O)c1ccc(F)cc1,2.2,-1.2,3.3,24.1*,6.3,3.1
COc1ccc(C(C)(C)C)cc1N1C(=O)[C@@H]2CSCCS(=O)(=O)N2C1=O,nt,nt,nt,nt,3.9,nt
CCOC(=O)c1c(OCC)[nH]c2c1cc(O)c1ccccc12,6.2,10.9,27.1*,11.4,27.7,8.4
CSC1=NSC2=NC(=O)/C(=C/c3coc4ccccc4c3=O)C(=N)N12,-22.0,7.7,15.7,11.3,-11.1,24.6
Cc1ccc(C(=O)N2CCCC2)cc1S(=O)(=O)Nc1ccccc1,-0.6,3.6,30.4*,0.4,-3.1,8.1
O=C(O)C1CCN(S(=O)(=O)c2ccc(Cl)s2)CC1,3.4,8.0,-2.0,27.1*,9.0,1.1
Cc1cc(C)c(OCC(=O)OCC(=O)NC2CCC(C)CC2)c(C)c1 (configuration not stated),-2.8,3.4,26.1*,5.5,-2.6,-2.7
COc1ccc(OC)c(/C=C2\SC(N3CCCC(C)C3)=NC2=O)c1 (configuration not stated),-15.0,16.9,27.4*,0.9,-4.4,-2.6
c1cc(CNc2ccc3c(c2)OCO3)ccn1,16.1,9.4,11.3,11.6,19.3,1.6
COc1cccc(NC(=O)CN(C)C(=O)c2cccc(NS(=O)(=O)c3ccccc3)c2)c1,-0.9,10.4,19.6,7.1,1.6,1.7
Cc1ccc2c(c1)C=CC(C)N2C(=O)c1ccccc1 (configuration not stated),1.6,2.8,-1.6,31.7*,-1.8,3.6
NS(=O)(=O)c1cc(C(=O)O)cc(N2CCCC2)c1Oc1ccccc1,-1.5,-1.7,0.4,28.9*,-3.8,-1.9
O=C(c1ccc(CS(=O)(=O)Cc2ccc(Cl)cc2)o1)N1CCCC1,0.6,6.5,25.9*,1.4,5.0,8.1
Cc1ccc(S(=O)(=O)N2CCC(C(=O)NCc3cccs3)CC2)cc1,nt,nt,nt,nt,2.4,nt
CCOC(=O)C1=NOC(C(=O)NCCO)(C(=O)C2CC2)C1 (configuration not stated),nt,nt,nt,nt,-3.3,nt
CC1CCN(S(=O)(=O)c2ccc(NC(=O)c3ccncc3)cc2)CC1,-10.8,14.2,-0.9,28.9*,-1.7,-2.5
N#CC1=C(N)NC(SCC(=O)c2ccc(Cl)cc2)=C(C#N)C12CCCC2,-33.2,3.2,5.7,10.5,9.2,2.6
CCCC[C@@H](CCCc1ccc(F)cc1)CCC(=O)N(c1ccccc1)c1ccccc1,nt,nt,nt,nt,-0.4,nt
NS(=O)(=O)c1ccc(-c2ccc(C=C3C(=O)c4ccccc4C3=O)o2)cc1,-1.6,8.2,6.4,1.8,7.0,0.1
Cc1ccccc1NS(=O)(=O)c1ccc(C(=O)N2CCCCCC2)cc1,-3.8,-2.8,24.9*,-1.1,-1.8,13.1
COC(=O)c1sc(-c2ccc(C(C)(C)C)cc2)cc1NC(=O)COCC(=O)O,nt,nt,27.8*,nt,-15.6,nt
CCOc1ccc(CNc2ccc(N3CCN(Cc4ccccc4)CC3)cc2)cc1,24.5,11.4,5.3,-3.5,14.2,-3.1
Cc1ccc(C)c(N2CCN(C(C(=O)NC3CCCC3)c3ccco3)CC2)c1 (configuration not stated),nt,nt,nt,nt,-1.1,nt
C[C@@H]1CCN(C2CC2)S(=O)(=O)c2c(cccc2N2CCC[C@@H]2C)O1,nt,nt,nt,nt,1.8,nt
SMILES,HTRA1 inh,PAFAH1B3 FP inh,pPAFAH inh,PAFAH1B2 inh,ABHD4 inh,PAFAH2 FP inh
CC1CCN(S(=O)(=O)c2ccc(NC(=O)C3CC3)cc2)CC1,-11.5,0.5,5.0,25.3*,-4.1,-5.0
CCN(C(=O)COc1cc(=O)n(CC)c2ccccc12)c1cccc(Cl)c1,-2.9,1.2,26.6*,6.4,-5.3,15.1
CCOC(=O)c1c(NC(=O)Cc2ccccc2)sc2c1CC(C)(C)NC2(C)C,-9.6,6.0,31.9*,-2.6,-2.6,-1.1
CC1CCCC(NC(=O)c2cccc(S(=O)(=O)NCc3ccccc3)c2)C1C (configuration not stated),-16.7,-0.3,3.3,30.0*,-4.1,1.1
O=C(Nc1ccccc1Cl)ON=C1c2ccccc2-c2ccccc21,-38.2,25.7*,-4.9,2.9,nt,-1.0
CCOC(=O)C1=NOC(C(=O)Nc2cc(C)cc(C)c2)(C(=O)C2CC2)C1 (configuration not stated),nt,nt,nt,nt,-0.3,nt
CC(C)(C)Cc1nnc(NS(=O)(=O)c2ccc(F)cc2)s1,-0.3,8.5,9.3,30.5*,-4.8,3.8
Cc1ccc2nc(-c3ccccc3)cn2c1,0.2,6.0,-4.0,1.6,-3.0,5.7
CCC(NC(=O)c1cccc2c1C(=O)N(Cc1cccnc1)C2)c1ccccc1 (configuration not stated),nt,nt,nt,nt,-6.1,nt
COC(=O)C1CN(Cc2ccc(OC)cc2)CCS(=O)(=O)N1Cc1ccc(F)cc1 (configuration not stated),nt,nt,nt,nt,-1.5,nt
CC1CCN(S(=O)(=O)c2ccc(Br)s2)CC1,-0.9,-0.6,-1.4,28.7*,0.8,-7.2
O=[N+]([O-])c1cccc(NN=Nc2ccccc2)c1,4.1,9.5,9.1,4.3,7.1,-0.4
FC(F)(F)c1cccc(NC(=S)NNC(=S)NCc2ccccc2)c1,19.1,15.7,47.7*,19.0,10.6,14.3
CSCCCNC(=O)Cn1nc(Cc2ccncc2)c2ccccc2c1=O,nt,nt,nt,nt,-4.3,nt
COc1ccc(C(=O)OCc2cc(C)ccc2C)cc1S(=O)(=O)N1CCCC1,-38.6,0.0,2.4,2.4,-14.7,9.7
Cc1ccc(NC(=O)C(C)SCc2nc3sc4c(c3c(=O)[nH]2)CCCC4)nc1 (configuration not stated),0.5,-0.1,17.0,29.2*,2.5,-2.5
Cc1oc(C)c2c(=O)ccc3c(c12)OC(N)=C(C#N)C3c1ccccc1 (configuration not stated),24.0,7.8,13.2,1.6,14.9,8.7
CC(C)CNC(=O)CSc1ccc(Cl)cc1,-0.9,-1.8,2.8,25.8*,-1.3,2.5
O=C(NCCc1ccccc1)OCc1cn(-c2ccc(Cl)cc2)nn1,nt,nt,nt,nt,1.0,nt
N#C/C(=C\C1=C(N2CCOCC2)C(=C\c2ccc(Cl)cc2)/CC1)C(=O)Nc1ccccc1F,-0.3,-37.1,-3.3,-29.5,-7.8,-33.8
COC(=O)[C@]12C[C@H](CC(=O)NCC3CCCCC3)C(=O)N(Cc3ccc(Cl)cc3Cl)C1=C[C@H](C1CCCC1)O[C@@H]2C,nt,nt,nt,nt,-1.4,nt
